According to ChEMBL document CHEMBL4033692, “Synthesis and biological research of novel azaacridine derivatives as potent DNA-binding ligands and topoisomerase II inhibitors” (Bioorg Med Chem, 2017):
Active and inactive are the calls of the source. The calls are words filed in the database; no cut-off is given here.

Assays:
K562 = test: Antiproliferative activity against human K562 cells after 48 hrs by MTT assay; format: functional, cell-based; conditions: K562, 48 h
Procedure, shortened: (§1)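 MTT assay. Cells were seeded at 5-10×10^3 per well and incubated overnight at 37 °C under 5% CO2. Graded compound concentrations or equal DMSO in fresh medium were then added for 48 h. MTT (5 mg/mL stock) was added for a further 4 h, formazan was dissolved in DMSO, and A490 was read. IC50 is given as mean ± S.D. of three experiments in triplicate.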

HepG2 = test: Antiproliferative activity against human HepG2 cells after 48 hrs by MTT assay; format: functional, cell-based; conditions: HepG2, 48 h; procedure, shortened: as §1
U-937 [1] = test: Antiproliferative activity against human U937 cells after 48 hrs by MTT assay; format: functional, cell-based; conditions: U-937, 48 h; procedure, shortened: as §1
Homo sapiens [2] = species: Homo sapiens; test: Inhibition of human topoisomerase-2 at 50 to 100 uM using supercoiled pBR322 DNA as substrate after 10 to 15 mins by ethidium bromide staining based electrophoresis
Procedure, shortened: (§2)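 Relaxation of supercoiled pBR322 (500 ng) by 1 unit of human Top I or Top II, with or without compound in reaction buffer. Reactions ran 10-15 min at 37 °C and were stopped with loading buffer. Products were run on 1% agarose in TAE at 90 V for 25 min and stained with ethidium bromide under UV. Controls were CPT (Top I) and m-AMSA (Top II).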

Homo sapiens [3] = species: Homo sapiens; test: Inhibition of human topoisomerase-2 at 50 uM using supercoiled pBR322 DNA as substrate after 10 to 15 mins by ethidium bromide staining based electrophoresis relative to control; procedure, shortened: as §2
Homo sapiens [4] = species: Homo sapiens; test: Inhibition of human topoisomerase-2 at 10 uM using supercoiled pBR322 DNA as substrate after 10 to 15 mins by ethidium bromide staining based electrophoresis relative to control; procedure, shortened: as §2
A549 = test: Antiproliferative activity against human A549 cells after 48 hrs by MTT assay; format: functional, cell-based; conditions: A549, 48 h; procedure, shortened: as §1
HeLa = test: Antiproliferative activity against human HeLa cells after 48 hrs by MTT assay; format: functional, cell-based; procedure, shortened: as §1
[5] = Antiproliferative activity against human QSG7701 cells after 48 hrs by MTT assay; format: cell-based; conditions: QSG7701, 48 h; procedure, shortened: as §1
[6] = biological target: T1, DNA topoisomerase 1 (Homo sapiens) (UniProt P11387); test: Inhibition of human topoisomerase-1 at 100 uM using supercoiled pBR322 DNA as substrate after 10 to 15 mins by ethidium bromide staining based electrophoresis; procedure, shortened: as §2
T1 sequence (whole entry): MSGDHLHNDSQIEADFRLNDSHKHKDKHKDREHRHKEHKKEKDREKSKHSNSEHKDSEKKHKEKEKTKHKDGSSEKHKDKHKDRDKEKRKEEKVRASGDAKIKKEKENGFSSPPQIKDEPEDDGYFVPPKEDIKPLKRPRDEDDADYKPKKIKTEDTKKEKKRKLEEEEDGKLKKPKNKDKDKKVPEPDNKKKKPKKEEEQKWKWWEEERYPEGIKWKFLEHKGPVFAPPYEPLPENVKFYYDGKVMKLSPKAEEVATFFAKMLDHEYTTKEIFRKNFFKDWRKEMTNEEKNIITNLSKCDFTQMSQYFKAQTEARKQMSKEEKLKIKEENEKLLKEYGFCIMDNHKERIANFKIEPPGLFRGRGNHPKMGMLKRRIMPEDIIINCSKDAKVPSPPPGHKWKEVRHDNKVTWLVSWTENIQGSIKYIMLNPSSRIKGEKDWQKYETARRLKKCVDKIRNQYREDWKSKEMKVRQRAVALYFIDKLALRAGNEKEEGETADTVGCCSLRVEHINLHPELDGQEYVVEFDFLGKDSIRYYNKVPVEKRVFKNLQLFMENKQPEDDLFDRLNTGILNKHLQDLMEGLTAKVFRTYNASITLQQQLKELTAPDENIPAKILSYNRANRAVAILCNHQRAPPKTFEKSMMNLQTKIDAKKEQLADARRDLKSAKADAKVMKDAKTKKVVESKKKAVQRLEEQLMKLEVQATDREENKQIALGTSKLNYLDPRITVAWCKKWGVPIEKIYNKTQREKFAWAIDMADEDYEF

[7] = Safety index, ratio of compound IC50 to m-AMSA IC50 for human QSG7701 cells; format: ADME, cell-based; conditions: read-out: Ratio IC50
Bos taurus [8] = species: Bos taurus; test: Binding affinity to calf thymus DNA assessed as bathochromic shift at 40 uM after 5 mins by UV-Visible absorption spectral analysis
Procedure, shortened: (§3)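 UV-vis titration in Tris-HCl pH 7.4 in a 1.0 cm quartz cell. Compound was at 40 µM (added from a 5 mM DMSO stock) with ct DNA at final 0, 0.75, 2.25, 3.75, 6.00 and 9.75 µM. Each mixture was incubated 5 min before the absorption spectrum was recorded.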

Bos taurus [9] = species: Bos taurus; test: Binding affinity to calf thymus DNA after 5 mins by UV-Visible absorption spectral analysis; procedure, shortened: as §3
Bos taurus [10] = species: Bos taurus; test: Binding affinity to calf thymus DNA after 5 mins by fluorescence emission spectral analysis
Procedure, shortened: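 Fluorescence titration in Tris-HCl pH 7.4. Compound came from a 5 mM DMSO stock, with ct DNA at final 0, 0.2, 0.7, 1, 1.5 and 2.5 µM. Mixtures were incubated 5 min before emission spectra were recorded. Quenching was fitted to F0/F = 1 + Kq[Q].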

U-937 [11] = test: Induction of apoptosis in human U937 cells after 48 hrs by Annexin-V FITC/propidium iodide staining based flow cytometry; format: functional, cell-based
Procedure, shortened: (§4)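 U937 cells were treated for 48 h at 0, 1 or 2.5 µM. Phosphatidylserine externalization (Annexin V-FITC) and membrane integrity (PI) were then read by flow cytometry using a kit per the manufacturer's instructions.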

U-937 [12] = test: Induction of apoptosis in human U937 cells assessed as live cells at 1 uM after 48 hrs by Annexin-V FITC/propidium iodide staining based flow cytometry (reference value: 92.4%); format: functional; procedure, shortened: as §4
U-937 [13] = test: Induction of apoptosis in human U937 cells assessed as early apoptotic cells at 1 uM after 48 hrs by Annexin-V FITC/propidium iodide staining based flow cytometry (reference value: 7.42%); format: functional; procedure, shortened: as §4
U-937 [14] = test: Induction of apoptosis in human U937 cells assessed as late apoptotic cells at 1 uM after 48 hrs by Annexin-V FITC/propidium iodide staining based flow cytometry (reference value: 0.144%); format: functional; procedure, shortened: as §4
U-937 [15] = test: Induction of apoptosis in human U937 cells assessed as necrotic cells at 1 uM after 48 hrs by Annexin-V FITC/propidium iodide staining based flow cytometry relative to control; format: functional; procedure, shortened: as §4
U-937 [16] = test: Induction of apoptosis in human U937 cells assessed as live cells at 2.5 uM after 48 hrs by Annexin-V FITC/propidium iodide staining based flow cytometry (reference value: 92.4%); format: functional; procedure, shortened: as §4
U-937 [17] = test: Induction of apoptosis in human U937 cells assessed as early apoptotic cells at 2.5 uM after 48 hrs by Annexin-V FITC/propidium iodide staining based flow cytometry (reference value: 7.42%); format: functional; procedure, shortened: as §4
U-937 [18] = test: Induction of apoptosis in human U937 cells assessed as late apoptotic cells at 2.5 uM after 48 hrs by Annexin-V FITC/propidium iodide staining based flow cytometry (reference value: 0.144%); format: functional; procedure, shortened: as §4
U-937 [19] = test: Induction of apoptosis in human U937 cells assessed as necrotic cells at 2.5 uM after 48 hrs by Annexin-V FITC/propidium iodide staining based flow cytometry relative to control; format: functional; procedure, shortened: as §4
U-937 [20] = test: Induction of apoptosis in human U937 cells assessed as increase in cleaved caspase-8 protein expression at 1 to 2.5 uM after 48 hrs by Western blot analysis; format: functional, cell-based
Procedure, shortened: (§5)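 U937 cells in dishes were exposed to 1 or 2.5 µM for 48 h and lysed on ice for 0.5 h. Protein was quantified by BCA, run on 12% SDS-PAGE and transferred to PVDF. Membranes were blocked in 5% milk for 1 h, and primary antibody was applied overnight at 4 °C. Cleaved caspase-3/7/8 was detected with β-actin as loading control.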

U-937 [21] = test: Induction of apoptosis in human U937 cells assessed as increase in cleaved caspase-7 protein expression at 1 to 2.5 uM after 48 hrs by Western blot analysis; format: functional, cell-based; procedure, shortened: as §5
U-937 [22] = test: Induction of apoptosis in human U937 cells assessed as increase in cleaved caspase-3 protein expression at 1 to 2.5 uM after 48 hrs by Western blot analysis; format: functional, cell-based; procedure, shortened: as §5

SMILES	IC50 (K562) [µM]	IC50 (HepG2) [µM]	IC50 (U-937 [1]) [µM]	topoisomerase II inhibition (active/inactive) (Homo sapiens [2])	inhibition (Homo sapiens [3])	inhibition (Homo sapiens [4]) [%]	IC50 (HeLa) [µM]	IC50 [5] [µM]	also measured
COc1ccc2nc3cc(Cl)ccc3c(Nc3ccncc3)c2n1	13.7	> 20	> 20	Active	> 50%	> 40			
COc1ccc2nc3cc(Cl)ccc3c(Nc3ccccc3F)c2n1	10.9	> 20	> 20	Active	28.1%				
COc1ccc2nc3cc(Cl)ccc3c(Nc3ccccc3Cl)c2n1	6.1	> 20	> 20	Active	> 50%	> 40			
CC[C@@]1(O)C(=O)OCc2c1cc1n(c2=O)Cc2cc3ccccc3nc2-1 [CAMPTOTHECIN]		4.92					3.8	< 1	IC50 (A549): < 1 µM
COc1ccc2nc3cc(Cl)ccc3c(Nc3cccc(F)c3)c2n1	15.5	> 20	> 20	Active	> 50%	> 40			
COc1ccc2nc3cc(Cl)ccc3c(Nc3ccc(F)cc3)c2n1	16.5	> 20	> 20	Active	> 50%	> 40			
COc1ccc2nc3cc(Cl)ccc3c(NCc3nc4ccccc4n3CCN(C)C)c2n1	7.59	> 20	0.76	Active	> 50%	75.1	14.8	21.2	IC50 (A549): 13.1 µM; inhibition [6]: Active
COc1ccc2nc3cc(Cl)ccc3c(NCc3nc4ccccc4[nH]3)c2n1	6.06	6.62	0.57	Active	> 50%		12.6	29.4	IC50 (A549): 4.8 µM; selectivity ratio [7]: > 3; Activity (Bos taurus [8]): Active; Kb (Bos taurus [9]): 3.34 ×10⁵ /M; Kq (Bos taurus [10]): 2.34 ×10⁵ /M; Activity (U-937 [11]): Dose-dependent effect; Activity (U-937 [12]): 75.8%; Activity (U-937 [13]): 17.5%; Activity (U-937 [14]): 6.48%; Activity (U-937 [15]): 0.227%; Activity (U-937 [16]): 61.3%; Activity (U-937 [17]): 26.2%; Activity (U-937 [18]): 12.2%; Activity (U-937 [19]): 0.322%; Activity (U-937 [20]): Active; Activity (U-937 [21]): Active; Activity (U-937 [22]): Active
COc1cc(NS(C)(=O)=O)ccc1Nc1c2ccccc2nc2ccccc12 [AMSACRINE]	0.88	5.21	0.61		Active	56.9	19.2	6.43	
COc1ccc(Nc2c3ccc(Cl)cc3nc3ccc(OC)nc23)cc1	13.8	> 20	> 20	Active	> 50%				
COc1ccc2nc3cc(Cl)ccc3c(NCc3nc4ccccc4[nH]3)c2c1	> 20	> 20							
COc1ccc2nc3cc(Cl)ccc3c(Nc3ccc(C)cc3C)c2n1	14	> 20	> 20	Active	> 50%				
